# From ChEMBL document CHEMBL5247600, “Rational design of metabolically stable HDAC inhibitors: An overhaul of trifluoromethyl ketones” (Eur J Med Chem, 2022)
# Active and inactive are the calls of the source. The calls are words filed in the database; no cut-off is given here.
# Legend:
# [1] = test system: Panel NCI-60 (60 carcinoma cell lines); experiment: Anticancer activity against human Panel NCI-60 (60 carcinoma cell lines) cells assessed as cell growth inhibition at 10 uM incubated for 3 days by methylene blue staining based colorimetric assay relative to control; type: functional; design: scale not given: the % may be the effect or the level left; details: time 3 day
# Summary of the method: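 NCI-60 one-dose screen at a single concentration of 10 μM. Read-out is mean growth percentage across the panel; positive values denote cytostatic activity and negative values cytotoxicity.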
# [2] = test system: HCT-116; experiment: Induction of apoptosis in human HCT116 cells assessed as increase in cleaved PARP1 level at 5 to 10 uM incubated for 24 hrs by Western blot analysis; type: functional, cell-based; details: dose 5-10 µM
# Summary of the method: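 HCT116 cells treated 24 h at the indicated concentrations. Lysates normalized by BCA, run on 12.5% SDS-PAGE and transferred to PVDF. Blocked 1 h in 5% milk/PBST, primary antibody against cleaved PARP overnight at 4 °C, then HRP secondary 1:10 000 and ECL detection.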
# [3] = test system: Panel NCI-60 (60 carcinoma cell lines); experiment: Anticancer activity against human Panel NCI-60 (60 carcinoma cell lines) cells assessed as total cell growth inhibition incubated for 3 days by methylene blue staining based colorimetric assay relative to control; type: functional; details: 72 h, time 3 day
# Summary of the method: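 NCI-60 five-dose screen at five concentrations. […] TGI is the concentration giving total growth inhibition.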
# [4] = test system: HCT-116; experiment: Anticancer activity against human HCT-116 cells assessed as cell growth inhibition incubated for 3 days by methylene blue staining based colorimetric assay; type: functional; details: HCT-116, 72 h
# [5] = Cytotoxicity against human WI-38 cells assessed as cell survival rate at 30 uM incubated for 3 days by methylene blue staining based colorimetric assay; type: toxicity; details: time 3 day, read-out: Activity
# Summary of the method: (§1)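 Cells kept in DMEM with 10% calf or fetal bovine serum plus penicillin/streptomycin (1000 U/ml each) at 37 °C, 5% CO2. Seeded at 5000/well (n = 3), treated next day, then after 3 days fixed/stained 30 min at room temperature with methylene blue saturated in 50% ethanol.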
# [6] = test system: NCI-H522; experiment: Anticancer activity against human NCI-H522 cells assessed as cell survival rate at 30 uM incubated for 3 days by methylene blue staining based colorimetric assay; type: functional; details: time 3 day; summary of the method: as §1
# [7] = Cytotoxicity against human RPE cells assessed as cell survival rate at 30 uM incubated for 3 days by methylene blue staining based colorimetric assay; type: toxicity; details: time 3 day, read-out: Activity; summary of the method: as §1
# [8] = test system: HCT-116; experiment: Anticancer activity against human HCT-116 cells assessed as cell survival rate at 30 uM incubated for 3 days by methylene blue staining based colorimetric assay; type: functional; details: time 3 day; summary of the method: as §1
# [9] = Cytotoxicity against human RPE cells assessed as cell survival rate incubated for 3 days by methylene blue staining based colorimetric assay; type: toxicity; summary of the method: as §1
# [10] = test system: NCI-H522; experiment: Anticancer activity against human NCI-H522 cells assessed as cell survival rate incubated for 3 days by methylene blue staining based colorimetric assay; type: functional; details: NCI-H522, 72 h; summary of the method: as §1
# [11] = test system: HCT-116; experiment: Anticancer activity against human HCT-116 cells assessed as cell survival rate incubated for 3 days by methylene blue staining based colorimetric assay; type: functional; details: HCT-116, 72 h; summary of the method: as §1
# [12] = Cytotoxicity against human WI-38 cells assessed as cell survival rate incubated for 3 days by methylene blue staining based colorimetric assay; type: toxicity; summary of the method: as §1
# [13] = Metabolic stability in human Liver S9 fraction assessed as disappearance of compound and measured after 15 mins by LC-ESI-MS analysis; type: ADME, subcellular
# Summary of the method: (§2)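 Human liver S9 fraction assay. Substrate 0.02 mM, 0.1 M buffer and 1 mM NADPH preincubated 10 min at 37 °C, then S9 (0.5 mg) added in 1 mL total; run in duplicate. Aliquots taken every 15 min or at 1 h and 2 h, residue taken up in methanol, diluted 1:1 with water and analysed by LC-ESI-MS tracking M+1 ions.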
# [14] = Metabolic stability in human Liver S9 fraction assessed as metabolite TFMA 90 formation and measured for 30 mins by LC-ESI-MS analysis; type: ADME, subcellular; details: s9, 0.5 h; summary of the method: as §2
# [15] = test system: Panel NCI-60 (60 carcinoma cell lines); experiment: Anticancer activity against human Panel NCI-60 (60 carcinoma cell lines) cells assessed as cell growth inhibition incubated for 3 days by methylene blue staining based colorimetric assay relative to control; type: functional; details: 72 h, time 3 day
# Summary of the method: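 NCI-60 five-dose screen at five concentrations. TGI is the concentration giving total growth inhibition.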
IC50 [4] [µM],Compound,other results
,O=C(CCCCCCNC(=O)C(O)(O)C(F)(F)F)Nc1ncc(-c2ccc(Br)cc2)s1,Activity [1]: -11.47%; Activity [2]: Active; TGI [3]: 11.4 µM
3.45,O=C(CCCCCCNC(=O)C(O)(O)C(F)(F)F)Nc1nc2ccccc2o1,
> 100,O=C(CCCCCCNC(=O)c1cc(=O)c(O)co1)Nc1ccccc1,
29.9,O=C(CCCCCCNC(=O)C(O)(O)C(F)(F)F)Nc1nc(-c2ccccc2)c(-c2ccccc2)s1,
,O=C(CCCCCCNC(=O)C(O)(O)C(F)(F)F)Nc1ncc(-c2ccccc2)s1,Activity [1]: -10.06%
4.52,COc1ccc(NC(=O)CCCCCCNC(=O)C(O)(O)C(F)(F)F)cc1,"viability at 72 h, 30 µM [5]: > 80%; Activity [1]: 37.09%; Activity [6]: 20%; viability at 72 h, 30 µM [7]: > 50%; Activity [8]: 10%; IC50 at 3 days [9]: > 30 µM; IC50 [10]: 8.05 µM; IC50 [11]: 3.13 µM; IC50 at 3 days [12]: > 30 µM"
41.7,O=C(CCCCCCCNC(=O)C(O)(O)C(F)(F)F)Nc1ccccc1,
> 40,O=C(CCCCCCNC(=O)C(O)(O)C(F)(F)F)Nc1ccc(C(=O)c2ccccc2)cc1,
7.57,O=C(CCCCCCNC(=O)C(O)(O)C(F)(F)F)Nc1ccc(F)cc1,
6.67,O=C(CCCCCCNC(=O)C(O)(O)C(F)(F)F)Nc1ccncc1,
7.56,COc1ccc2nc(NC(=O)CCCCCCNC(=O)C(O)(O)C(F)(F)F)sc2c1,
> 100,CC(=O)C(=O)NCCCCC(=O)Nc1ccccc1,
10.1,Cc1nc(NC(=O)CCCCCCNC(=O)C(O)(O)C(F)(F)F)sc1-c1ccccc1,
10.1,O=C(CCCCCCC(=O)C(F)(F)F)Nc1ccccc1,Stability [13]: Unstable; Stability [14]: Unstable
,O=C(CCCCCCNC(=O)C(O)(O)C(F)(F)F)Nc1ccc(Br)cc1,Activity [1]: 2.58%; GI50 [15]: 3.16 µM; TGI [3]: 20.9 µM
10.1,COc1ccccc1NC(=O)CCCCCCNC(=O)C(O)(O)C(F)(F)F,
6.11,COc1cccc(NC(=O)CCCCCCNC(=O)C(O)(O)C(F)(F)F)c1,
18.5,O=C(CCCCCCNC(=O)C(O)(O)C(F)(F)F)Nc1ccc(F)cc1F,
9.14,O=C(CCCCCCNC(=O)C(O)(O)C(F)(F)F)Nc1ccccc1,
> 100,NC(=O)C(=O)NCCCCC(=O)Nc1ccccc1,
> 100,O=C(CCCCCCCNC(=O)c1cc(=O)c(O)co1)Nc1ccccc1,
> 100,CC(=O)C(=O)NCCCCCC(=O)Nc1ccccc1,
4.05,CCOc1ccc(-c2cnc(NC(=O)CCCCCCNC(=O)C(O)(O)C(F)(F)F)s2)cc1,
11,O=C(CCCCCCNC(=O)C(O)(O)C(F)(F)F)Nc1nc2ccc(Cl)cc2s1,
> 100,CC(=O)C(=O)NCCCCCCC(=O)Nc1ccccc1,
> 100,OC(O)(c1c(F)c(F)c(-n2cc(-c3ccccc3)nn2)c(F)c1F)C(F)(F)F,
,O=C(CCCCCCNC(=O)C(O)(O)C(F)(F)F)Nc1ccc(-c2ccccc2)cc1,Activity [1]: 2.1%; TGI [3]: 15.1 µM
17.2,Cc1ccc(S(=O)(=O)Nc2ccc(NC(=O)CCCCCCNC(=O)C(O)(O)C(F)(F)F)cc2)cc1,
34.8,O=C(CCCNC(=O)C(O)(O)C(F)(F)F)Nc1ccccc1,
